MrgX1 ag: activates human MrgX1 receptor signaling | B-score at 10 µM | MrgX1-HEK293 cells, Fluo-4 calcium fluorescence, agonist mode; active compounds read high | actives 0.44% (n = 310,000) | Q96LB2;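 active = calcium response B-score plate-corrected fluorescence ratio at least 3 library SD, with starting fluorescence B-score inside 5 SD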
Target sequence (Q96LB2 whole entry, looked up): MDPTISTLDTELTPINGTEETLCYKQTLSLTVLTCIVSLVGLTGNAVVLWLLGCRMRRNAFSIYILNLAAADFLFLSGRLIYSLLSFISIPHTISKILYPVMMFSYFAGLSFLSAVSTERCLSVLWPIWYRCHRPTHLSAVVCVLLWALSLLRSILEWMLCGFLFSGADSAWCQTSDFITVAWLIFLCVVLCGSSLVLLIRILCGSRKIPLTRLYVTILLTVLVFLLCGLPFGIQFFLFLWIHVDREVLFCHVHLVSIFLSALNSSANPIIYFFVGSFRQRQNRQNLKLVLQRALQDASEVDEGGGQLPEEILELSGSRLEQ
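Assay system: stable human MrgX1 HEK293 cell line. Quantity: 15,000 cells per well. Schedule: cells plated overnight, dye loaded 0.5 h 37 °C, 0.5 h room temperature. Detection: Fluo-4 NW calcium-flux fluorescence, kinetic read. Read-out basis: peak-minus-minimum fluorescence over baseline, converted to B scores. Control set: positive and negative control wells on each plate.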
RGS4 inh: human RGS4 inhibition; P49798; HEK293 M3R/RGS4 inducible, Fluo-4 calcium flux; active compounds read high; triggered by carbachol at its EC20; B-score at 10 µM; actives 0.45% (n = 310,000); AID 463165;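 active = B-score, a plate-corrected calcium signal, over three deviations above library mean, with baseline fluorescence within five deviations of library mean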;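 also: RGS4 expression induced by doxycycline in cells with stable M3 receptor; B-score is computed from the integrated fluorescence ratio over baseline after carbachol; higher B-score means a larger calcium signal and so more RGS4 inhibition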
Target sequence (P49798 whole entry, looked up): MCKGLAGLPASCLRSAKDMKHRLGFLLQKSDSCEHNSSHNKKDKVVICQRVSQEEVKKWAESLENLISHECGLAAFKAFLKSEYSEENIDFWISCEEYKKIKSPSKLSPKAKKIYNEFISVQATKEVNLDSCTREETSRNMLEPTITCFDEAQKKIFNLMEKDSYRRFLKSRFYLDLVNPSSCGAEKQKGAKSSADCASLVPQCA
Lipid droplet: modulators of hepatic lipid droplet formation; actives 0.4% (n = 240,000); AML12 mouse hepatocytes, oleate lipid droplets, BODIPY imaging; AID 1656; inhibition, % at 6.5 µM;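 active = lipid droplet intensity inhibited by at least 50%, with more than 500 cells counted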
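Assay system: AML12 hepatocytes (mouse) / Also added: 100 µM oleic acid challenge / Times: overnight treatment with compound plus oleate / Detection: high-content imaging of BODIPY-stained droplets and DAPI nuclei / Evaluation: % inhibition of lipid droplet signal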
MrgX1 antagonist: human MrgX1 receptor antagonism, primary screen | Q96LB2 | MRGX1-HEK293 calcium flux, Fluo-4, BAM8-22 antagonism; active compounds read low | B-score at 10 µM | actives 1.3% (n = 310,000) | AID 588676;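 active = calcium-response B-score plate-corrected more than 3 library SD below zero, starting fluorescence within 5 deviations, no agonist response on first addition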;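 also: peak minus trough fluorescence over baseline after final BAM8-22 challenge near maximal dose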
RGS4 pot: RGS4 potentiation or activation | actives 0.92% (n = 310,000) | HEK293 M3R/inducible RGS4, carbachol calcium flux Fluo4; active compounds read low | B-score at 10 µM | AID 463111;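 active = B-score of the integrated calcium signal more than 4 SD below the library mean, with starting fluorescence not abnormally high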;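 also: negative B-score means reduced calcium response which marks RGS4 activation or potentiation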
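test system = M3R-expressing HEK293 line, RGS4 induced by doxycycline | probe or stimulus = carbachol at ECmax as muscarinic agonist stimulus | timing = dye loading 30 min 37 °C, buffer rest 30 min RT | signal = calcium dye Fluo4 fluorescence | evaluation = B score from integrated fluorescence ratio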
MrgX1 allo act: allosterically activates human MrgX1 receptor signaling | Q96LB2 | MrgX1-HEK293, Fluo-4 calcium flux, FDSS; active compounds read high | B-score at 10 µM | actives 0.63% (n = 310,000) | AID 588675;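 active = plate-corrected calcium response at least 3 library SD above typical, normal starting fluorescence, not activating the receptor alone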;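 also: compound read alongside a low EC10 to EC30 dose of BAM8-22 agonist; peak minus trough fluorescence over baseline measured at the second addition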
RGS4 block valid: RGS4 inhibitor validation. shares compounds with RGS4 inh. HEK293 M3R/RGS4, carbachol calcium Fluo-4 fluorescence; carbachol added at its EC20; 0 = buffer wells, 100 = carbachol control. calcium response, % at 10 µM. actives 65% (n = 1,700);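 active = duplicate-averaged calcium response above the buffer-only control mean plus 5 SD of those controls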;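 also: integrated fluorescence ratio F max minus min over baseline F0; higher response in RGS4-induced cells means RGS4 inhibition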
RGS4 uninduced: non-induced cell nonspecific activity of RGS4 inhibitors. shares compounds with RGS4 inh. HEK293 M3R non-induced, carbachol calcium Fluo-4; submaximal (EC20) carbachol stimulus; buffer wells 0%, carbachol control wells 100%. activity (percent), % at 10 µM. actives 20% (n = 1,900); call rule not given here;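 also: RGS4 induction absent so cells express M3R without RGS4; higher means more calcium signal and flags a non-specific hit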
M3R basal Ca ctr: signal in non-induced cells without carbachol, RGS4 inhibitor counter-screen. shares compounds with RGS4 inh. HEK293 M3R/RGS4 non-induced, Fluo-4 calcium, no carbachol; normalised: buffer wells 0%, carbachol wells 100%. calcium response (agonist-mode artifact), % at 10 µM. actives 22% (n = 1,900);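 active = duplicate-averaged calcium rise in uninduced cells above buffer wells' mean plus 5 SD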
Numbers without * were called inactive; i = inactive; . = no result given. Sampled rows, rich in hits. Any-hit rate of the full collection: about 3.8%.

SMILES	MrgX1 ag	RGS4 inh	Lipid droplet	MrgX1 antagonist	RGS4 pot	MrgX1 allo act	RGS4 block valid	RGS4 uninduced	M3R basal Ca ctr
CCc1nnc(NS(=O)(=O)c2ccc(N=Cc3c(C)[nH]n(-c4ccc(Cl)cc4)c3=O)cc2)s1	i	i	2.2	i	i	i	.	i	i
C=C(C)C1CC=C(C)/C(=N/NC(=O)C2CC2c2ccccc2)C1 (stereo not drawn)	i	i	-26.6	i	i	i	.	.	.
O=C1NN(c2ccccc2)C(=O)/C1=C/c1ccc(Sc2cccc3ccccc23)o1	i	12.5*	-3.0	i	i	i	i	i	i
CCOCCCNC(=O)c1c[nH]c2ccc(OCC)cc2c1=O	i	i	-3.5	i	i	i	.	.	.
Cc1cc(=O)[nH]c(N2CCN(Cc3ccccc3)CC2)n1	i	i	3.0	i	i	i	.	.	.
CCOC(=O)[C@@H]1[C@H]2COc3ccccc3[C@@H]2N2C(=O)N(c3ccc(F)cc3)C(=O)[C@@]12C	i	i	-5.6	i	i	i	i	37.5%*	i
CCn1cc([N+](=O)[O-])c(C(=O)N2N=C(c3ccc(Cl)c(Cl)c3)CC2c2ccccc2O)n1 (stereo not drawn)	i	6.39*	23.3	i	i	i	21.5%*	i	i
Cc1cc(NS(=O)(=O)c2ccc(Nc3nc(-c4ccc(O)cc4)cs3)cc2)no1	i	i	7.9	i	i	i	.	i	i
COC(=O)c1ccc(COc2ccccc2/C=C(\C#N)C(=O)Nc2ccccc2C)cc1	i	i	1.5	i	i	i	i	i	i
Cc1ccc(NC(=O)C2=C(c3ccccc3)S(=O)(=O)CCS2(=O)=O)cc1	i	15*	4.1	i	i	i	28.5%*	i	16.5%*
c1ccc(-c2nc(NCc3cccnc3)c3ccccc3n2)cc1	i	i	.	i	i	i	i	i	i
Cc1cccc(NC(=O)CN(C2=NC3CS(=O)(=O)CC3S2)c2ccccc2F)c1 (stereo not drawn)	i	i	-1.0	i	i	i	.	.	.
O=S(=O)(NCc1ccco1)c1ccccc1Br	i	i	-5.3	i	i	i	.	.	.
Cc1cccc(NC2=NCC(=O)N2Cc2ccccc2)c1	i	i	-8.0	i	i	i	.	32.0%*	i
CN(C)S(=O)(=O)c1ccc(N2CCCC2)c(C(=O)N2CCC(C(N)=O)CC2)c1	i	i	.	i	i	i	.	.	.
C=CCNCCOc1cccc(Br)c1	i	i	2.1	i	i	i	.	.	.
Clc1ccc(-c2csc(N/N=C/c3ccco3)n2)cc1	i	i	3.4	i	i	i	.	.	.
Oc1ccc(Cl)cc1C=NCCc1ccccc1	i	5.02*	16.9	i	i	i	21.5%*	35.0%*	11.0%*
CCn1nc(NS(=O)(=O)c2ccc(F)cc2)c2cc3cccc(C)c3nc21	i	i	-6.8	i	i	i	i	i	i
COc1ccc(C(=O)NCCCn2ccnc2)cc1	i	i	.	i	i	i	.	.	.
COCCNC(=S)N/N=C(\C)c1ccccc1OC	i	5.69*	.	i	i	i	39.5%*	i	i
O[C@@H](c1cc(C(F)(F)F)nc2c(C(F)(F)F)cccc12)[C@H]1CCCCN1	i	5.71*	.	i	i	i	26.5%*	i	46.0%*
CCOCCCNC(=O)CN1C(=O)COc2ccc(S(=O)(=O)N3CCCC3)cc21	i	i	-2.7	i	i	i	.	i	i
C=C1C(=O)O[C@@H]2[C@H]1[C@@H](OC(=O)/C(C)=C/C)C/C(C)=C\C(=O)/C=C(\C)[C@@H]2O	i	i	-2.4	i	i	i	.	i	i
COc1cc2c(cc1OC)CN(CCC(=O)c1ccc(Br)cc1)CC2	i	21.3*	5.0	i	i	i	53.5%*	i	27.5%*
SMILES	MrgX1 ag	RGS4 inh	Lipid droplet	MrgX1 antagonist	RGS4 pot	MrgX1 allo act	RGS4 block valid	RGS4 uninduced	M3R basal Ca ctr
Fc1ccc(N2CCN(Cc3cn[nH]c3-c3ccccc3)CC2)cc1	i	i	1.6	i	i	i	.	i	i
CCOC(=O)CSC1=NC(=O)/C(=C\c2ccc(OC(C)=O)cc2)S1	i	18.3*	.	i	i	i	38.0%*	i	9.0%*
COc1ccc(CC(=O)Oc2ccc(Cl)cc2Br)cc1S(=O)(=O)N1CCOCC1	i	i	.	i	i	i	.	.	.
CC(=O)N1CCc2cc(S(=O)(=O)NC(C)c3ccccc3)ccc21 (stereo not drawn)	i	i	-2.6	i	i	i	i	i	i
c1coc(C2=Nc3cccc4cccc(c34)N2)c1	i	12.7*	5.1	i	i	i	29.5%*	i	i
Cc1ccsc1/C=N/NC(=S)NCc1ccccc1	i	i	10.4	i	i	i	.	i	i
Cc1cccc(CSC(=N)N)c1	i	i	13.5	i	i	i	.	.	.
COCCNC(=O)c1ccccc1NC(=O)c1cccc([N+](=O)[O-])c1C	i	i	2.3	i	i	i	.	.	.
O=C(CSc1nncs1)NCc1ccc(F)cc1	i	i	2.7	i	i	i	.	.	.
